Laboratory results taken from ChEMBL document CHEMBL1944532, “Synthesis and evaluation of anticancer activity of some novel 6-aryl-2-(p-sulfamylphenyl)-pyridazin-3(2H)-ones” (Eur J Med Chem, 2012).
Active and inactive are the calls of the source. The rule behind the calls is not given here.

Tests used:
MDA-MB-468 = assay: Cytotoxicity against human MDA-MB-468 cells assessed as cell growth at 10 uM after 48 hrs by SRB assay; assay type: functional; conditions: MDA-MB-468, 48 h, read-out: Activity
Outline: (§1)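 NCI primary single-dose screen at 10^-5 M against the full panel of about 60 human tumor cell lines. Cells were in RPMI-1640 with 5% fetal calf serum and 2 mM L-glutamine and preincubated 24 h. Compound was given in DMSO with 48 h exposure. Growth was estimated by sulforhodamine B protein assay.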

Malme-3M [1] = assay: Cytotoxicity against human MALME-3M cells assessed as cell growth at 10 uM after 48 hrs by SRB assay; assay type: functional; conditions: read-out: Activity; outline: as §1
[2] = Toxicity in ip dosed athymic nude mouse assessed as lethality after 2 weeks; assay type: organism-based; conditions: in vivo
Outline: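 Maximum tolerated dose determination in athymic nude mice. Single ip injection of 400, 200 or 100 mg/kg, one mouse per dose. Compound solubilized in DMSO. Feed and water ad libitum. Mice observed 2 weeks for body weight loss, lethality and other toxicity signs; sacrificed if weight loss exceeds 20%.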

OVCAR-8 = assay: Cytotoxicity against human OVCAR8 cells after 48 hrs by SRB assay; assay type: functional; conditions: OVCAR-8, 48 h
Outline: (§2)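 NCI five-dose screen on the ~60-line human tumor panel. Cells grown in RPMI-1640 with 5% fetal calf serum and 2 mM L-glutamine, seeded at line-dependent density and preincubated 24 h. Compound added from DMSO at 10-fold dilutions from 10^-4 to 10^-8 M, continuous exposure 48 h. Growth read by sulforhodamine B protein stain. GI50, TGI and LC50 derived per line.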

HCT-15 = assay: Cytotoxicity against human HCT15 cells assessed as cell growth at 10 uM after 48 hrs by SRB assay; assay type: functional; conditions: HCT-15, 48 h, read-out: Activity
Outline: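 NCI primary single-dose screen at 10^-5 M against the ~60 human tumour cell line panel. Cells grown in RPMI-1640 with 5% fetal calf serum and 2 mM L-glutamine and pre-incubated 24 h before compound addition. Compound added from DMSO solution with 48 h exposure. Growth read by sulforhodamine B protein staining.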

CAKI-1 = assay: Cytotoxicity against human Caki1 cells after 48 hrs by SRB assay; assay type: functional; conditions: CAKI-1, 48 h
Outline: (§3)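 NCI ~60-line panel in RPMI-1640 with 5% fetal calf serum and 2 mM L-glutamine, pre-incubated 24 h. Compound in DMSO tested at five 10-fold concentrations (10^-4 to 10^-8 M) with 48 h continuous exposure. Growth measured by sulforhodamine B protein assay. GI50 (50% net growth inhibition), TGI (total inhibition) and LC50 (50% net cell death) derived from dose-response.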

TK-10 = assay: Cytotoxicity against human TK10 cells assessed as cell growth at 10 uM after 48 hrs by SRB assay; assay type: functional; conditions: TK-10, 48 h, read-out: Activity
Outline: (§4)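 NCI primary one-dose screen at 10^-5 M against the full panel of about 60 human tumour cell lines, run to the NCI Drug Evaluation Branch protocol.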

NCI-H226 = assay: Cytotoxicity against human NCI-H226 cells assessed as cell growth at 10 uM after 48 hrs by SRB assay; assay type: functional; conditions: NCI-H226, 48 h, read-out: Activity; outline: as §1
OVCAR-3 [3] = assay: Cytotoxicity against human OVCAR3 cells assessed as cell growth at 10 uM after 48 hrs by SRB assay; assay type: functional; conditions: OVCAR-3, 48 h, read-out: Activity; outline: as §1
LOX IMVI = assay: Cytotoxicity against human LOXIMVI cells after 48 hrs by SRB assay; assay type: functional; outline: as §2
SW-620 [4] = assay: Antitumor activity against human SW620 cells implanted in mouse dosed qd for 4 days by formazan dye-based hollow fiber assay; assay type: functional, organism-based
Outline: (§5)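 Cells grown inside polyvinylidene fluoride hollow fibers; each line implanted into both intraperitoneal and subcutaneous compartments in mice. Compound given ip at two doses on a QD x 4 schedule. Fibers then recovered and viable cell mass measured by formazan dye conversion. Scored 2 per dose giving ≥50% reduction in viable cell mass (%T/C 50).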

SF-539 = assay: Cytotoxicity against human SF539 cells after 48 hrs by SRB assay; assay type: functional; conditions: SF-539, 48 h; outline: as §2
A498 = assay: Cytotoxicity against human A498 cells after 48 hrs by SRB assay; assay type: functional; conditions: A498, 48 h; outline: as §3
UACC-62 = assay: Cytotoxicity against human UACC62 cells after 48 hrs by SRB assay; assay type: functional; conditions: UACC-62, 48 h
Outline: (§6)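 NCI 60-cell-line five-dose screen. Cells were grown in 1640 medium with 5% fetal calf serum and 2 mM L-glutamine, with inoculum density set by cell line, and pre-incubated 24 h. Compound in DMSO was added at 10^-4 to 10^-8 M (10-fold steps) with 48 h continuous exposure. Growth was read by SRB protein assay, and GI50, TGI and LC50 were derived from dose-response.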

COLO 205 = assay: Antitumor activity against human COLO205 cells implanted in mouse dosed qd for 4 days by formazan dye-based hollow fiber assay; assay type: functional, organism-based; outline: as §5
OVCAR-4 = assay: Cytotoxicity against human OVCAR4 cells assessed as cell growth at 10 uM after 48 hrs by SRB assay; assay type: functional; conditions: OVCAR-4, 48 h, read-out: Activity; outline: as §1
Malme-3M [5] = assay: Cytotoxicity against human MALME-3M cells after 48 hrs by SRB assay; assay type: functional; outline: as §2
M14 = assay: Cytotoxicity against human M14 cells assessed as cell growth at 10 uM after 48 hrs by SRB assay; assay type: functional; conditions: M14, 48 h, read-out: Activity; outline: as §1
HCC 2998 = assay: Cytotoxicity against human HCC2998 cells after 48 hrs by SRB assay; assay type: functional; conditions: HCC 2998, 48 h; outline: as §3
U-251 = assay: Cytotoxicity against human U251 cells assessed as cell growth at 10 uM after 48 hrs by SRB assay; assay type: functional; conditions: U-251, 48 h, read-out: Activity; outline: as §4
SW-620 [6] = assay: Cytotoxicity against human SW620 cells after 48 hrs by SRB assay; assay type: functional; conditions: SW-620, 48 h; outline: as §6
UO-31 = assay: Cytotoxicity against human UO31 cells assessed as cell growth at 10 uM after 48 hrs by SRB assay; assay type: functional; conditions: UO-31, 48 h, read-out: Activity; outline: as §4
OVCAR-3 [7] = assay: Antitumor activity against human OVCAR3 cells implanted in mouse dosed qd for 4 days by formazan dye-based hollow fiber assay; assay type: functional, organism-based; outline: as §5
SR = assay: Cytotoxicity against human SR cells assessed as cell growth at 10 uM after 48 hrs by SRB assay; assay type: functional; conditions: read-out: Activity; outline: as §4

Work on `CCc1ccc(-c2ccc(=O)n(-c3ccc(S(N)(=O)=O)cc3)n2)cc1` yielded a growth at 10 µM (MDA-MB-468) of 7.89%, a growth at 10 µM (Malme-3M [1]) of 35.6% and an MTD at 336 h [2] of 400 mg/kg. For the same molecule, the LC50 (OVCAR-8) was > 100 µM, the GI50 (OVCAR-8; read-out: GI50) was 11 µM and the GI50 (OVCAR-8; read-out: pGI50 (converted)) was 11 µM. The TGI (OVCAR-8; read-out: pTGI) was > 100 µM, the growth at 10 µM (HCT-15) was 29.7% and the LC50 (concentration causing 50% net cell death) (CAKI-1) was > 100 µM. For the same molecule, the GI50 (CAKI-1; read-out: GI50) was 2.73 µM, the GI50 (CAKI-1; read-out: pGI50 (converted)) was 2.75 µM and the TGI (CAKI-1; read-out: pTGI) was > 100 µM. For the same molecule, the growth at 10 µM (TK-10) was 76.8%, the growth at 10 µM (NCI-H226) was 94.1% and the growth at 10 µM (OVCAR-3 [3]) was -56.8%. For the same molecule, the LC50 (LOX IMVI) was > 100 µM, the GI50 (LOX IMVI; read-out: GI50) was 5.27 µM and the GI50 (LOX IMVI; read-out: pGI50 (converted)) was 5.25 µM. The TGI (LOX IMVI; read-out: pTGI) was > 100 µM, the Activity (SW-620 [4]) was “inactive” and the LC50 (SF-539) was > 100 µM. The GI50 (SF-539; read-out: GI50) was 1.84 µM, the GI50 (SF-539; read-out: pGI50 (converted)) was 1.82 µM and the TGI (SF-539; read-out: pTGI (converted)) was 22.9 µM. For the same molecule, the LC50 (A498) was > 100 µM, the GI50 (A498; read-out: GI50) was 1.97 µM and the GI50 (A498; read-out: pGI50 (converted)) was 1.95 µM. For the same molecule, the TGI (A498; read-out: pTGI (converted)) was 38 µM, the LC50 (UACC-62) was > 100 µM and the GI50 (UACC-62; read-out: GI50) was 0.724 µM. The GI50 (UACC-62; read-out: pGI50 (converted)) was 0.724 µM, the TGI (UACC-62; read-out: pTGI) was > 100 µM and the Activity (COLO 205) was “inactive”. It also gave a growth at 10 µM (OVCAR-4) of 74.5%, an LC50 (Malme-3M [5]) of 75.9 µM and a GI50 (Malme-3M [5]; read-out: GI50) of 0.188 µM. For the same molecule, the GI50 (Malme-3M [5]; read-out: pGI50 (converted)) was 0.186 µM, the TGI (Malme-3M [5]; read-out: pTGI (converted)) was 16.2 µM and the growth at 10 µM (M14) was 17.7%. The LC50 (HCC 2998) was > 100 µM, the GI50 (HCC 2998; read-out: GI50) was 2.62 µM and the GI50 (HCC 2998; read-out: pGI50 (converted)) was 2.63 µM. The TGI (HCC 2998; read-out: pTGI) was > 100 µM, the growth at 10 µM (U-251) was 35% and the LC50 (SW-620 [6]) was > 100 µM. The GI50 (SW-620 [6]; read-out: GI50) was 0.454 µM, the GI50 (SW-620 [6]; read-out: pGI50 (converted)) was 0.457 µM and the TGI (SW-620 [6]; read-out: pTGI) was > 100 µM. The growth at 10 µM (UO-31) was 38.4%, the Activity (OVCAR-3 [7]) was “inactive” and the growth at 10 µM (SR) was -11.9%.
